Columns and labels:
U2OS = experiment: Multiplex assay against U2OS; assay type: toxicity, cell-based; settings: human
In short: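 Compound was added to live cells that had been stained at seeding with Hoechst33342, BioTracker Green Microtubule Cytoskeleton Dye, MitoTracker Red and Annexin V Alexa Fluor 680, and imaging followed on a CQ1 microscope at 37°C and 5% CO2. CellPathfinder machine-learning gating divided cells into Hoechst high-intensity objects or normal cells, normal cells into healthy, pyknosed or fragmented nuclei, and pyknosed cells into mitotic or apoptotic. Tubulin, mitochondrial-mass and membrane-permeability phenotypes are per cents of healthy-nucleus cells.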

Fibroblast = experiment: Incucyte cell viability with human fibroblast; assay type: toxicity, cell-based; settings: 10 µM, compound concentration 10 uM; also: filed as whole numbers so only -1 and 0 and 1 occur
[1] = 12 h, 1 µM, compound concentration 1 uM, replicate 1
[2] = 12 h, 1 µM, compound concentration 1 uM, replicate 2
[3] = 12 h, 10 µM, compound concentration 10 uM, replicate 1
[4] = 12 h, 10 µM, compound concentration 10 uM, replicate 2
[5] = 24 h, 1 µM, compound concentration 1 uM, replicate 1
[6] = 24 h, 1 µM, compound concentration 1 uM, replicate 2
[7] = 24 h, 10 µM, compound concentration 10 uM, replicate 1
[8] = 24 h, 10 µM, compound concentration 10 uM, replicate 2
[9] = 48 h, 1 µM, compound concentration 1 uM, replicate 1
[10] = 48 h, 1 µM, compound concentration 1 uM, replicate 2
[11] = 48 h, 10 µM, compound concentration 10 uM, replicate 1
[12] = 48 h, 10 µM, compound concentration 10 uM, replicate 2

## CN(c1cc(C(F)(F)F)nc(OCCC(=O)O)n1)c1cccc2c1CCC2
U2OS; [1]
  Population Apoptotic (%): 33%
  Population Fragmented Nuclei (%): 24%
  Population Healthy Nuclei (%): 64%
  Population Hoechst High Intensity Objects (%): 11%
  Population Membrane Permeable-Phenotype (%): 8%
  Population Mitochondria Different-Phenotype (%): 12%
  Population Mitotic Cells (%): 66%
  Population Normal (%): 88%
  Population Pyknosed Nuclei (%): 11%
  Population Tubulin-Different-Phenotype (%): 10%
  Total Cell Count: 191
U2OS; [2]
  Population Apoptotic (%): 0%
  Population Fragmented Nuclei (%): 9%
  Population Healthy Nuclei (%): 80%
  Population Hoechst High Intensity Objects (%): 12%
  Population Membrane Permeable-Phenotype (%): 4%
  Population Mitochondria Different-Phenotype (%): 20%
  Population Mitotic Cells (%): 100%
  Population Normal (%): 87%
  Population Pyknosed Nuclei (%): 9%
  Population Tubulin-Different-Phenotype (%): 28%
  Total Cell Count: 65
U2OS; [3]
  Population Apoptotic (%): 23%
  Population Fragmented Nuclei (%): 11%
  Population Healthy Nuclei (%): 77%
  Population Hoechst High Intensity Objects (%): 5%
  Population Membrane Permeable-Phenotype (%): 9%
  Population Mitochondria Different-Phenotype (%): 13%
  Population Mitotic Cells (%): 76%
  Population Normal (%): 94%
  Population Pyknosed Nuclei (%): 11%
  Population Tubulin-Different-Phenotype (%): 15%
  Total Cell Count: 149
U2OS; [4]
  Population Apoptotic (%): 0%
  Population Fragmented Nuclei (%): 13%
  Population Healthy Nuclei (%): 86%
  Population Hoechst High Intensity Objects (%): 14%
  Population Membrane Permeable-Phenotype (%): 4%
  Population Mitochondria Different-Phenotype (%): 10%
  Population Mitotic Cells (%): 0%
  Population Normal (%): 85%
  Population Pyknosed Nuclei (%): 0%
  Population Tubulin-Different-Phenotype (%): 30%
  Total Cell Count: 71
U2OS; [5]
  Population Apoptotic (%): 40%
  Population Fragmented Nuclei (%): 16%
  Population Healthy Nuclei (%): 77%
  Population Hoechst High Intensity Objects (%): 7%
  Population Membrane Permeable-Phenotype (%): 6%
  Population Mitochondria Different-Phenotype (%): 10%
  Population Mitotic Cells (%): 60%
  Population Normal (%): 92%
  Population Pyknosed Nuclei (%): 6%
  Population Tubulin-Different-Phenotype (%): 5%
  Total Cell Count: 200
U2OS; [6]
  Population Apoptotic (%): 0%
  Population Fragmented Nuclei (%): 4%
  Population Healthy Nuclei (%): 95%
  Population Hoechst High Intensity Objects (%): 8%
  Population Membrane Permeable-Phenotype (%): 2%
  Population Mitochondria Different-Phenotype (%): 13%
  Population Mitotic Cells (%): 0%
  Population Normal (%): 91%
  Population Pyknosed Nuclei (%): 0%
  Population Tubulin-Different-Phenotype (%): 30%
  Total Cell Count: 68
U2OS; [7]
  Population Apoptotic (%): 52%
  Population Fragmented Nuclei (%): 8%
  Population Healthy Nuclei (%): 84%
  Population Hoechst High Intensity Objects (%): 3%
  Population Membrane Permeable-Phenotype (%): 5%
  Population Mitochondria Different-Phenotype (%): 10%
  Population Mitotic Cells (%): 47%
  Population Normal (%): 96%
  Population Pyknosed Nuclei (%): 7%
  Population Tubulin-Different-Phenotype (%): 14%
  Total Cell Count: 176
U2OS; [8]
  Population Apoptotic (%): 0%
  Population Fragmented Nuclei (%): 13%
  Population Healthy Nuclei (%): 81%
  Population Hoechst High Intensity Objects (%): 13%
  Population Membrane Permeable-Phenotype (%): 3%
  Population Mitochondria Different-Phenotype (%): 13%
  Population Mitotic Cells (%): 100%
  Population Normal (%): 86%
  Population Pyknosed Nuclei (%): 5%
  Population Tubulin-Different-Phenotype (%): 44%
  Total Cell Count: 79
U2OS; [9]
  Population Apoptotic (%): 43%
  Population Fragmented Nuclei (%): 7%
  Population Healthy Nuclei (%): 86%
  Population Hoechst High Intensity Objects (%): 5%
  Population Membrane Permeable-Phenotype (%): 4%
  Population Mitotic Cells (%): 56%
  Population Normal (%): 94%
  Population Pyknosed Nuclei (%): 6%
  Population Tubulin-Different-Phenotype (%): 8%
  Total Cell Count: 200
U2OS; [10]
  Population Apoptotic (%): 40%
  Population Fragmented Nuclei (%): 6%
  Population Healthy Nuclei (%): 88%
  Population Hoechst High Intensity Objects (%): 6%
  Population Membrane Permeable-Phenotype (%): 5%
  Population Mitochondria Different-Phenotype (%): 15%
  Population Mitotic Cells (%): 60%
  Population Normal (%): 93%
  Population Pyknosed Nuclei (%): 4%
  Population Tubulin-Different-Phenotype (%): 24%
  Total Cell Count: 81
U2OS; [11]
  Population Apoptotic (%): 50%
  Population Fragmented Nuclei (%): 5%
  Population Healthy Nuclei (%): 89%
  Population Hoechst High Intensity Objects (%): 2%
  Population Membrane Permeable-Phenotype (%): 2%
  Population Mitochondria Different-Phenotype (%): 9%
  Population Mitotic Cells (%): 50%
  Population Normal (%): 97%
  Population Pyknosed Nuclei (%): 4%
  Population Tubulin-Different-Phenotype (%): 15%
  Total Cell Count: 251
U2OS; [12]
  Population Apoptotic (%): 20%
  Population Fragmented Nuclei (%): 8%
  Population Healthy Nuclei (%): 87%
  Population Hoechst High Intensity Objects (%): 6%
  Population Membrane Permeable-Phenotype (%): 1%
  Population Mitochondria Different-Phenotype (%): 6%
  Population Mitotic Cells (%): 80%
  Population Normal (%): 93%
  Population Pyknosed Nuclei (%): 3%
  Population Tubulin-Different-Phenotype (%): 38%
  Total Cell Count: 113
Fibroblast; 0 h, replicate number 1, timepoint 0 hours
  Growth Rate: 1
Fibroblast; 0 h, replicate number 2, timepoint 0 hours
  Growth Rate: 0
Fibroblast; 6 h, replicate number 1, timepoint 6 hours
  Growth Rate: 0
Fibroblast; 12 h, replicate number 1, timepoint 12 hours
  Growth Rate: 1
Fibroblast; 18 h, replicate number 1, timepoint 18 hours
  Growth Rate: 0
Fibroblast; 24 h, replicate number 1, timepoint 24 hours
  Growth Rate: 0
Fibroblast; 24 h, replicate number 2, timepoint 24 hours
  Growth Rate: 1

Reference: ChEMBL document CHEMBL4689842, “EUbOPEN Chemogenomics Library wave 1” (2021)
